This note sets out measurements from PubChem BioAssay.

Each structure is given as a SMILES string. The source made the active and inactive calls.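 The calls were made as follows, unless noted: active = fluorescence slope after compound addition differing from the mean of all tested samples at 99.7% confidence, mostly higher but some lower; inactive = the rest.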

Assay [1] in a line: inhibitors of TNFa-induced NFkB p65 translocation, primary screen, imaging, HUVEC, MLSMR starter and 10KST1 sets (AID 438;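 active = inhibition above 20% together with a positive visual image hit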;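 also: compound added about 3h40 before a 20 min TNFalpha stimulation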;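 as to inhibition: signal is the nuclear over cytoplasmic p65 intensity ratio per well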). As to conditions: HUVEC TNFa-induced p65 nuclear translocation; cell count: measured here: nuclei count (cytotoxicity indicator), at 2.08 µM; inhibition: at 2 µM, stronger effect = higher value, 0% TNFa-plus-vehicle, 100% no-TNFa wells.
Assay [2] in a line: reduction of polyQ htt aggregates in cells – imaging, exon1htt(103Q)mCFP cells, high-content imaging, primary screen (AID 483;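 active = visual image review flags a hit and inhibition of aggregation exceeds 20%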;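 also: compound exposure lasted 3 days before fixation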;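 as to nuclei count: percent of the per-plate median nuclei count of sample wells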). Particulars: exon1htt(103Q)mCFP cell line, aggregate imaging, at 2 µM; inhibition of aggregation: stronger effect = higher value; nuclei count: measured here: cell count, toxicity.
Assay [3] in a line: endothelial E-selectin expression blockers – imaging, HUVEC, immunofluorescence, MLSMR starter and 10KST1 sets, primary screen (AID 487;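 active = visually confirmed hit in the image check and inhibition above 20%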;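 as to inhibition: signal is fraction of cell area covered by stained E-selectin grains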;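 as to nuclei count: 100% = median nuclei count of all wells on the same plate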). Particulars: HUVEC TNFalpha-induced E-selectin immunofluorescence imaging, at 2 µM; inhibition: stronger effect = higher value; nuclei count: measured here: cell number, toxicity.
Assay [4] addresses Voltage-gated potassium channel subunit beta-2 (Rattus norvegicus) (UniProt P62483). Description: inhibitors of rat Kvbeta2 reductase activity – biochemical, NADPH fluorescence, primary screen (AID 622;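 active = fluorescence slope higher than the sample average by over 3 SD, cut at about -0.22 in these data, passing the limit was not always enough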;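 also: slope of raw intensity against log time taken from 70 to 1610 s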). As to conditions: recombinant KvBeta, 4-cyanobenzaldehyde reduction, at 10 µM, stronger effect = higher value.
For assay [5] the target is unchanged. The assay is described as follows: enhancers of rat Kvbeta2 NADPH turnover – biochemical, NADPH fluorescence, primary screen (AID 623;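 active = NADPH fluorescence slope more negative than the mean of all samples by about 3 SD, 99.7% confidence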;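 also: fluorescence intensity change per second fitted from 20 to 320 s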). As to conditions: Recombinant KvBeta, NADPH fluorescence decrease slope, 10 min; at 10 µM; stronger effect = lower value.
The target in assay [6] is Muscarinic acetylcholine receptor M4 (Homo sapiens) (UniProt P08173). Description: M4-linked GIRK flux change, two-sided – cell-based, HEK293 M4/GIRK, thallium flux, BTC-AM, M4 allosteric agonist project, primary screen (AID 625).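 Also: thallium influx through GIRK channels coupled to M4 in HEK293 cells with BTC-AM dye.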 As to conditions: at 10 µM, actives lie on both sides. A digest of the protocol: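 Material – HEK293 cells with M4 receptor and GIRK channels · Buffer or medium – pH 7.3 thallium assay buffer · Doses – one dose, 10 µM final · Timing – cells overnight at 37 °C, BTC-AM loading 1 h, reads 2 min total · Measured by – kinetic fluorescence with BTC-AM dye · Controls – carbachol and DMSO controls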
Chain of Muscarinic acetylcholine receptor M4 (Homo sapiens) (P08173 whole entry, looked up): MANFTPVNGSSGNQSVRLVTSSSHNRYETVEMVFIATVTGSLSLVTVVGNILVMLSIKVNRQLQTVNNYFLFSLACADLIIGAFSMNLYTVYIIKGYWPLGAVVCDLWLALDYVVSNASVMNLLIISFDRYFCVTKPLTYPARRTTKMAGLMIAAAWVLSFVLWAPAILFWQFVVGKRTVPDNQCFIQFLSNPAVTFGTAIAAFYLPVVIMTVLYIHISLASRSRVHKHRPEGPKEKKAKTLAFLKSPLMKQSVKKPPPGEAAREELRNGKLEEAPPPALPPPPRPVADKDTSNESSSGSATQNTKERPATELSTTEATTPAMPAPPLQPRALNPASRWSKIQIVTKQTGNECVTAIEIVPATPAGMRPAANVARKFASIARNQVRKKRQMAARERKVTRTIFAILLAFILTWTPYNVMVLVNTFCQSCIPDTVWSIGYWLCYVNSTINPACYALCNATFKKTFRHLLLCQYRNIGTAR

The nature of assay [7]: blockers of RIG-like receptor reporter activation – cell-based, Sendai virus stimulus, luciferase, 10K MLSCN set, TLR/RLR signaling modifier project, primary screen (AID 602276;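 active = inhibition at or above 50% at 10 µM; inactive = inhibition below 50%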;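 also: firefly luciferase from ISG56 promoter only with Renilla not read in this screen; 0% = Sendai virus plus DMSO and 100% = medium plus DMSO without virus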). Particulars: HEK293 RL24 IRF3 luciferase reporter, at 10 µM, stronger effect = higher value.
Assay [8] is described as follows: TLR3 IRF3 reporter activation blockers – cell-based, poly I:C stimulus, luciferase, 10K MLSCN set, primary screen (AID 602277;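 active = inhibition of the reporter signal at or above 50%; inactive = inhibition below 50%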). Particulars: HEK293-TLR3 RL24 IRF3 luciferase reporter, at 10 µM, stronger effect = higher value. For orientation: A reporter such as luciferase makes a cellular process visible.

Chain of Voltage-gated potassium channel subunit beta-2 (Rattus norvegicus) (P62483 whole entry, looked up): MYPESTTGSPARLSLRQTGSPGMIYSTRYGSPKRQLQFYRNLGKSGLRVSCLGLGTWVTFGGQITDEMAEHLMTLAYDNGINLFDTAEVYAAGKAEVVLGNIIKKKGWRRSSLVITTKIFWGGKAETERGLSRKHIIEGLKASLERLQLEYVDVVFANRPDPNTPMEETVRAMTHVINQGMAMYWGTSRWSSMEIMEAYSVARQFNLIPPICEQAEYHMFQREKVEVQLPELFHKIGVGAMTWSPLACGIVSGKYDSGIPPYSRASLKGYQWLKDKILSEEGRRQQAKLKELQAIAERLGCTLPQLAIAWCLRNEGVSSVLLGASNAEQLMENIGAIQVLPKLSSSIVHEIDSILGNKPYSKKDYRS

For the compound `COc1cccc(Oc2ccc(N)cn2)c1`, in assay [1], the cell count came to 392. For the same compound, the inhibition (commonly the change of the read-out against control, counted positive when it falls) in assay [1] was -4.4% (inactive); in assay [3], -126% (inactive); in assay [7], -7.7% (inactive); in assay [8], 1.94% (inactive). Moreover, the inhibition of aggregation in assay [2] was -4.1% (inactive). Further, the nuclei count came to 100% in assay [2] and 114% in assay [3]. Also, the fluorescence slope in assay [4] was -0.537 (inactive); in assay [6], 0.0033 (inactive). Also, the NADPH fluorescence slope in assay [5] was -0.000148 (inactive).

Regarding `COc1cccc2cc(C(=O)n3ccc(C)n3)c(=O)oc12`, in assay [1], the cell count amounted to 297. In addition, the inhibition in assay [1] was -8% (inactive); in assay [3], 10.9% (inactive); in assay [7] it was 13.4% (inactive); in assay [8], 12.3% (inactive). Moreover, the inhibition of aggregation in assay [2] was -15.2% (inactive). Also, the nuclei count in assay [2] was 93.5%; in assay [3], 88.2%. Also, the values for the fluorescence slope in assay [4] and in assay [6] were -0.409 (inactive) and 0.00485 (inactive), respectively. Besides, in assay [5], the NADPH fluorescence slope is 1.2e-05 (inactive).

Turning to `c1cnn(-c2cc(N3CCOCC3)ncn2)c1`, in assay [1], the cell count turned out to be 301. In addition, the inhibition in assay [1] was -5% (inactive); in assay [3] it was 2.8% (inactive); in assay [7], -15.2% (inactive); in assay [8], -21.2% (inactive). Also, the inhibition of aggregation in assay [2] was 20.4% (inactive). The nuclei count was found to be 85.2% in assay [2] and 101% in assay [3]. Besides, the fluorescence slope in assay [4] is -0.5 (inactive); in assay [6], 0.0047 (inactive). In assay [5], the NADPH fluorescence slope is 7.1e-05 (inactive).

`O=C(CCCCCn1c(=O)[nH]c2ccsc2c1=O)N1CCCCC1`: the cell count in assay [1] was found to be 306. Moreover, the inhibition was -1.8% (inactive) in assay [1], -75% (inactive) in assay [3], 18.4% (inactive) in assay [7] and 6.28% (inactive) in assay [8]. Moreover, the inhibition of aggregation in assay [2] was 25.2% (inactive). For the same compound, the nuclei count in assay [2] was 91.7%; in assay [3] it was 85.7%. Besides, the fluorescence slope in assay [4] was -0.457 (inactive); in assay [6], 0.0042 (inactive). In addition, the NADPH fluorescence slope in assay [5] is -2.3e-05 (inactive).

Take `O=C(c1cccs1)c1cn(CC(=O)N2CCc3ccccc3C2)c2ccccc12`: the cell count in assay [1] was 785. For the same compound, the inhibition in assay [1] was -2.9% (inactive); in assay [3], -137% (inactive); in assay [7], 11.1% (inactive); in assay [8], 8.88% (inactive). In assay [2], the inhibition of aggregation is -15.5% (inactive). The nuclei count stood at 100% in assay [2] and 123% in assay [3]. Moreover, the values for the fluorescence slope in assay [4] and in assay [6] were -0.519 (inactive) and 0.00668 (inactive), respectively. Further, in assay [5], the NADPH fluorescence slope is -3.8e-05 (inactive).

As to `CCCc1n[nH]c2c1/C(=N/O)CC(c1ccccc1)C2` (centres undefined), the cell count in assay [1] was 522. The inhibition is -13.6% (inactive) in assay [1], -7.4% (inactive) in assay [3], 8.69% (inactive) in assay [7] and -7.88% (inactive) in assay [8]. Also, the inhibition of aggregation in assay [2] is 3.1% (inactive). For the same compound, the values for the nuclei count in assay [2] and in assay [3] were 93.4% and 110%, respectively. For the same compound, the values for the fluorescence slope in assay [4] and in assay [6] were -0.594 (inactive) and 0.0053 (inactive), respectively. Besides, the NADPH fluorescence slope in assay [5] is 4.1e-05 (inactive).

Take `COC(=O)c1[nH]c(C)c(/C(O)=C2\C(=O)C(=O)N(CCN(C)C)C2c2ccccc2OC)c1C` (centres undefined): the cell count in assay [1] was 472. The inhibition in assay [1] was -8% (inactive); in assay [3], -33.4% (inactive); in assay [7], -8.53% (inactive); in assay [8], 2.66% (inactive). Besides, in assay [2], the inhibition of aggregation was 10.7% (inactive). The nuclei count in assay [2] worked out at 106%; in assay [3], 103%. In addition, the values for the fluorescence slope in assay [4] and in assay [6] were -0.326 (inactive) and 0.00598 (inactive), respectively. Besides, in assay [5], the NADPH fluorescence slope is -1.8e-05 (inactive).

Take `CCSc1nc(-c2ccc(OC)cc2)ccc1C#N`: the cell count in assay [1] stood at 380. Besides, the inhibition in assay [1] is 1.5% (inactive); in assay [3] it was -44.4% (inactive); in assay [7], 9.36% (inactive); in assay [8] it was 7.27% (inactive). Also, the inhibition of aggregation in assay [2] is -5.1% (inactive). Moreover, the nuclei count amounted to 72.9% in assay [2] and 101% in assay [3]. The results for the fluorescence slope in assay [4] and in assay [6] were -0.551 (inactive) and 0.00795 (inactive), respectively. For the same compound, the NADPH fluorescence slope in assay [5] is -1.9e-05 (inactive).

With `Cc1ccc2c(c1)-c1cc(C)nn1C(c1ccc3c(c1)OCO3)N2` (centres undefined), the cell count in assay [1] was 651. Moreover, the inhibition in assay [1] is 4.2% (inactive); in assay [3], -7.1% (inactive); in assay [7], -4.39% (inactive); in assay [8] it was -18.6% (inactive). Moreover, the inhibition of aggregation in assay [2] is 16% (inactive). Moreover, the values for the nuclei count in assay [2] and in assay [3] were 99.1% and 130%, respectively. Further, the fluorescence slope in assay [4] was -0.568 (inactive); in assay [6], 0.00558 (inactive). Further, the NADPH fluorescence slope in assay [5] is -2.2e-05 (inactive).

On to `c1ccc(-c2cc3c(nn2)CCc2nonc2-3)cc1`, for which, in assay [1], the cell count was found to be 339. Moreover, the inhibition is 2.4% (inactive) in assay [1], -9.2% (inactive) in assay [3], -15.2% (inactive) in assay [7] and -31.9% (inactive) in assay [8]. Besides, in assay [2], the inhibition of aggregation is 19.1% (inactive). Besides, the nuclei count in assay [2] was found to be 100%; in assay [3] it was 111%. The fluorescence slope in assay [4] was -0.543 (inactive); in assay [6], 0.00417 (inactive). Moreover, the NADPH fluorescence slope in assay [5] was -0.00017 (inactive).

As to `Cc1ccc(-c2noc(C3CCCN(C(=O)c4ccc(F)cc4F)C3)n2)cc1` (centres undefined), the cell count in assay [1] was determined as 753. Besides, the inhibition is -11.3% (inactive) in assay [1], -21.5% (inactive) in assay [3], -9.91% (inactive) in assay [7] and -43.3% (inactive) in assay [8]. In addition, the inhibition of aggregation in assay [2] was 1.1% (inactive). Also, the nuclei count is 58.6% in assay [2] and 124% in assay [3]. In addition, the fluorescence slope was -0.274 (inactive) in assay [4] and 0.00592 (inactive) in assay [6]. Further, in assay [5], the NADPH fluorescence slope was -6.5e-06 (inactive).

Consider `O=C1CSC(c2cn(-c3ccccc3)nc2-c2cccs2)N1CC1CCCO1` (centres undefined), for which the cell count in assay [1] worked out at 453. Besides, the inhibition in assay [1] was -2.6% (inactive); in assay [3], -83.2% (inactive); in assay [7], 18.7% (inactive); in assay [8], 26.5% (inactive). Further, the inhibition of aggregation in assay [2] was 10.2% (inactive). Moreover, the nuclei count in assay [2] amounted to 101%; in assay [3], 117%. Further, the fluorescence slope in assay [4] is -0.534 (inactive); in assay [6], 0.00528 (inactive). Besides, the NADPH fluorescence slope in assay [5] is -3e-05 (inactive).

Turning to `COc1cc(-c2nnc(SCC(=O)c3ccc(C)cc3)o2)cc(OC)c1OC`, the cell count in assay [1] is 378. The inhibition is 1.7% (inactive) in assay [1], 28.9% (inactive) in assay [3], -8.63% (inactive) in assay [7] and -7.77% (inactive) in assay [8]. Also, in assay [2], the inhibition of aggregation was -8.1% (inactive). The values for the nuclei count in assay [2] and in assay [3] were 87.7% and 83.6%, respectively. Besides, the fluorescence slope in assay [4] is -0.607 (inactive); in assay [6], 0.00366 (inactive). Moreover, in assay [5], the NADPH fluorescence slope was 2.5e-05 (inactive).

With `COc1ccccc1C(O)P(=O)(OC(C)C)c1ccc(N(C)C)cc1` (centres undefined), the cell count in assay [1] came to 665. Also, the inhibition in assay [1] was -3.9% (inactive); in assay [3] it was 0% (inactive); in assay [7], 7.42% (inactive); in assay [8], 11% (inactive). In addition, the inhibition of aggregation in assay [2] was 6.1% (inactive). Also, the nuclei count in assay [2] turned out to be 122%; in assay [3], 106%. For the same compound, the fluorescence slope in assay [4] is -0.553 (inactive); in assay [6] it was 0.00553 (inactive). Further, the NADPH fluorescence slope in assay [5] is 2.2e-06 (inactive).
